{"source": "the M2OR odorant receptor database", "data": [{"target": "T1, OR1A1 (Homo sapiens) (UniProt Q9P1Q5)", "T1 sequence (whole entry)": "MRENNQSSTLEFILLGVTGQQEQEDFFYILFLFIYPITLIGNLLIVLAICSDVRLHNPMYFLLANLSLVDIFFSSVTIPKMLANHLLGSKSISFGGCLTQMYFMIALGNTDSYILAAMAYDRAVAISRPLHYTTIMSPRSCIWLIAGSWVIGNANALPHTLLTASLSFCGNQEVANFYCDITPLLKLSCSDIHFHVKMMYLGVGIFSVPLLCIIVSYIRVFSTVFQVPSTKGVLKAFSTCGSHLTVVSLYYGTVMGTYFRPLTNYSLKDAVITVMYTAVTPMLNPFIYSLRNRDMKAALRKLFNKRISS", "conditions": "stereoisomer not certain", "in_short": "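Each receptor–molecule pair is labelled responsive or non-responsive (inactive) according to whether the original authors judged the measured signal statistically different from baseline. The data were taken from the main text and supplementary material of published papers and checked for typos and inconsistencies. Assay methods differed by source, with transient luciferase assays in mammalian cell lines being common.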", "values": [{"smiles": "CC(C)=CCCC(C)=CCCC(C)=CCO", "odorant receptor agonist call": "inactive"}, {"smiles": "CC(C)CCO", "odorant receptor agonist call": "inactive"}, {"smiles": "C=C1CCC2CC1C2(C)C", "note": "(configuration not stated)", "odorant receptor agonist call": "inactive"}, {"smiles": "CCOC(=O)C(C)C", "odorant receptor agonist call": "inactive"}, {"smiles": "O=C(O)CCc1ccccc1", "odorant receptor agonist call": "inactive"}, {"smiles": "CCOC(=O)c1ccccc1", "odorant receptor agonist call": "inactive"}, {"smiles": "O=C([O-])CCCCC(=O)[O-].[H+].[H+]", "odorant receptor agonist call": "inactive"}, {"smiles": "CCCCC1CCC(=O)O1", "note": "(configuration not stated)", "odorant receptor agonist call": "inactive"}, {"smiles": "C=C(C)c1ccc(C)cc1", "odorant receptor agonist call": "inactive"}, {"smiles": "CCCCCC(C)O", "note": "(configuration not stated)", "odorant receptor agonist call": "inactive"}, {"smiles": "Cc1ccc(O)cc1", "odorant receptor agonist call": "inactive"}, {"smiles": "CSCCCO", "odorant receptor agonist call": "inactive"}, {"smiles": "C=C(C)C1CC=C(C)C(OC(C)=O)C1", "note": "(configuration not stated)", "odorant receptor agonist call": "inactive"}, {"smiles": "CCOC(=O)CCC(C)C", "odorant receptor agonist call": "inactive"}, {"smiles": "C=C(C)C1CC=C(C)CC1", "note": "(configuration not stated)", "odorant receptor agonist call": "active"}, {"smiles": "C=C(C)C1CC=C(C)C(O)C1", "note": "(configuration not stated)", "odorant receptor agonist call": "active"}, {"smiles": "c1ccccc1", "odorant receptor agonist call": "inactive"}, {"smiles": "CCCCCCCCC1CCC(=O)O1", "note": "(configuration not stated)", "odorant receptor agonist call": "inactive"}, {"smiles": "CCOC(=O)CCSC", "odorant receptor agonist call": "inactive"}, {"smiles": "CCCCOC(=O)C(C)OC(=O)CCC", "note": "(configuration not stated)", "odorant receptor agonist call": "inactive"}, {"smiles": "COCCC(C)(C)S", "odorant receptor agonist call": "inactive"}, {"smiles": "CC1=CCC(C(C)(C)S)CC1", "note": "(configuration not stated)", "odorant receptor agonist call": "inactive"}, {"smiles": "CC(CC=O)CCCC(C)(C)O", "note": "(configuration not stated)", "odorant receptor agonist call": "active"}, {"smiles": "CCCC(=O)C(C)=O", "odorant receptor agonist call": "inactive"}, {"smiles": "SCCc1ccccc1", "odorant receptor agonist call": "active"}, {"smiles": "COc1cc(C(=O)O)ccc1O", "odorant receptor agonist call": "inactive"}, {"smiles": "CC1(C)C2CC=C(C=O)C1C2", "note": "(configuration not stated)", "odorant receptor agonist call": "inactive"}, {"smiles": "CCC(=O)C(C)S", "note": "(configuration not stated)", "odorant receptor agonist call": "inactive"}, {"smiles": "CCCCCCCCCS", "odorant receptor agonist call": "active"}, {"smiles": "O=C1Cc2ccccc2O1", "odorant receptor agonist call": "inactive"}, {"smiles": "CCC=CCCC=O", "odorant receptor agonist call": "inactive"}, {"smiles": "CCCCCCC(C)=O", "odorant receptor agonist call": "active"}, {"smiles": "CCCCCCCC1CCC(=O)O1", "note": "(configuration not stated)", "odorant receptor agonist call": "inactive"}, {"smiles": "O=c1ccc2ccccc2o1", "odorant receptor agonist call": "inactive"}, {"smiles": "C=C(C)C1CCC(C)C(=O)C1", "note": "(configuration not stated)", "odorant receptor agonist call": "active"}, {"smiles": "CCCCCC=CC=O", "odorant receptor agonist call": "inactive"}, {"smiles": "CC(=O)OCCC(C)C", "odorant receptor agonist call": "inactive"}]}]}
